Measurements reported in ChEMBL document CHEMBL4699493, “Development of Bis-cyclic Imidazolidine-4-one Derivatives as Potent Antibacterial Agents” (J Med Chem, 2020).
Converted amounts (≈) assume the structure as drawn. The source made the active and inactive calls. The calls are words filed in the database; no cut-off is given here.

Tests used:
[1] = system: Staphylococcus epidermidis; experiment: Antibacterial activity against methicillin-resistant Staphylococcus epidermidis RP62A; type: functional
Procedure, shortened: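 Broth microdilution in TSB. Strains were grown 16 h, subcultured 6 h to log phase, then diluted to 10^6 CFU/mL by OD600. Compound came from a 5 mg/mL DMSO stock diluted in TSB and serially diluted, top final concentration 25 μg/mL. MIC was the lowest concentration giving complete growth inhibition. Done ≥3 times in duplicate.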

Escherichia coli [2] = experiment: Antibacterial activity against Escherichia coli ATCC 25922; type: functional
Procedure, shortened: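 Broth microdilution in TSB. Stocks at 5 mg/mL in DMSO diluted with TSB to 100 μg/mL, then serially diluted; highest test concentration 25 μg/mL. Bacteria grown 16 h, subcultured 6 h to log phase, adjusted to 10^6 CFU/mL by OD600. MIC = lowest concentration giving complete growth inhibition. At least three repeats, each in duplicate.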

HeLa = experiment: Cytotoxicity against human HeLa cells after 24 hrs by MTT assay; type: cell-based
Procedure, shortened: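 HeLa cells seeded at 5 × 10^3 cells/well, attached 24 h at 37 °C, 5% CO2, then exposed to a range of compound concentrations in growth medium for 24 h. Viability read with CCK-8 reagent, absorbance at 490 nm after 1 h. Triplicate wells, three repeats.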

[3] = Selectivity ratio of IC50 for cytotoxicity against human HeLa cells to MIC for methicillin-resistant Staphylococcus aureus; type: toxicity, cell-based
Procedure, shortened: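 HeLa cells were seeded at 5×10^3/well and allowed to attach for 24 h (37 °C, 5% CO2). They were then exposed 24 h to a range of compound concentrations in growth medium. Viability was read by CCK-8 (1 h, absorbance 490 nm). Triplicate wells, three repeats. IC50 was divided by the MRSA MIC.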

Staphylococcus aureus [4] = experiment: Antibacterial activity against methicillin-resistant Staphylococcus aureus ATCC 33591 in presence of divalent Ca2+; type: functional
Procedure, shortened: (§1)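 MIC set up as in the standard TSB broth microdilution (log-phase inoculum at 10^6 CFU/mL, complete growth inhibition end point). The medium was TSB prepared in DI water with CaCl2 added to 2 mM.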

[5] = system: Staphylococcus epidermidis; experiment: Antibacterial activity against methicillin-resistant Staphylococcus epidermidis RP62A in presence of divalent Ca2+; type: functional; procedure, shortened: as §1
Escherichia coli [6] = experiment: Bactericidal activity against Escherichia coli ATCC 25922 at 24 to 48 microg/ml measured after 30 mins by time kill assay; type: functional, organism-based; settings: dose microg/ml 24-48, time 30.0 min
Procedure, shortened: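 Mid-log bacteria at 10^6 CFU/mL incubated with compound (12, 24, 48 μg/mL) at 37 °C for 10, 30, 60, 120 min; untreated control. Mixtures diluted 10^4-fold, plated on TSB agar, incubated 20 h at 37 °C, colonies counted and plotted against time. Three repeats.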

Cell membrane = experiment: Induction of inner membrane permeabilization in Escherichia coli ATCC 25922 at 2 times MIC measured for 12 mins by propidium iodide staining based fluorescence microscopic analysis; type: functional, subcellular
Procedure, shortened: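 Mid-log bacteria pelleted at 1000g, washed three times in 5 mM HEPES/5 mM glucose, and resuspended to 10^6 CFU/mL. PI added (50 μL of a 10 μM solution to 150 μL of cells). Fluorescence (ex 535 nm, em 617 nm) read every 2 min for about 8 min, then compound added and reading continued for 12 min. Water added as the no-drug control. Three repeats.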

Staphylococcus aureus [7] = experiment: Antibacterial activity against methicillin-resistant Staphylococcus aureus ATCC 33591 measured for 13 passages; type: functional, organism-based
Procedure, shortened: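 Serial-passage resistance test. A first MIC was run by TSB broth microdilution. Bacteria from the well after the last clear well were resuspended to about 10^6 CFU/mL for the next MIC. This was repeated for 13 passages.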

Escherichia coli [8] = experiment: Antibiofilm activity against Escherichia coli ATCC 25922 assessed as reduction in biofilm formation at 3 ug/ml measured after 2 days by crystal violet staining based assay; type: functional; settings: ATCC 25922, 48 h, time 2 day
Procedure, shortened: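 Mid-log E. coli (overnight culture, then 6 h subculture at 37 °C) set up with compound in TSB as in the MIC assay and incubated 2 days. Wells washed with DI water, stained with 0.1% crystal violet for 15 min, washed, dried, and dye solubilized in 30% acetic acid for 15 min. OD595 normalized to untreated control. Ciprofloxacin as comparator. Triplicate, mean ± STDEV.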

## CCCCCCCCCC(=O)N[C@@H](CCCCN)CN1CC(=O)N(c2ccc(N3CN(C[C@H](CCCCN)NC(=O)CCCCCCCCC)CC3=O)cc2)C1
[1]
  MIC: 5 µg/mL (≈ 6.38 µM)
Escherichia coli [2]
  MIC: 5 µg/mL (≈ 6.38 µM)
HeLa
  IC50: 74.8 µg/mL (≈ 95.5 µM)
[3]
  selectivity ratio: > 38
Staphylococcus aureus [4]
  MIC: 2 µg/mL
[5]
  MIC: 2 µg/mL
Escherichia coli [6]
  Activity: Active
Cell membrane
  Activity: Active
Staphylococcus aureus [7]
  Activity: Active
Escherichia coli [8]
  inhibition at 3 µg/mL: > 50%
